pIC50, pKi: −log10 of the molar value. Each block holds one molecule with its values, some of them ahead of it. Active and inactive are the calls of the source. The calls are words filed in the database; no cut-off is given here.
What was measured:
[1] = biological target: Mu-type opioid receptor (Homo sapiens, UniProt P35372); test: Antagonist activity at human MOR transfected in CHO cells co-transfected with Gqi5 assessed as inhibition of DAMGO-induced calcium mobilization incubated for 15 mins prior to DAMGO addition and measured for 90 secs by Fluo-4AM dye based fluorescence analysis; assay type: functional, cell-based
Chain of Mu-type opioid receptor (Homo sapiens, UniProt P35372) (P35372 whole entry): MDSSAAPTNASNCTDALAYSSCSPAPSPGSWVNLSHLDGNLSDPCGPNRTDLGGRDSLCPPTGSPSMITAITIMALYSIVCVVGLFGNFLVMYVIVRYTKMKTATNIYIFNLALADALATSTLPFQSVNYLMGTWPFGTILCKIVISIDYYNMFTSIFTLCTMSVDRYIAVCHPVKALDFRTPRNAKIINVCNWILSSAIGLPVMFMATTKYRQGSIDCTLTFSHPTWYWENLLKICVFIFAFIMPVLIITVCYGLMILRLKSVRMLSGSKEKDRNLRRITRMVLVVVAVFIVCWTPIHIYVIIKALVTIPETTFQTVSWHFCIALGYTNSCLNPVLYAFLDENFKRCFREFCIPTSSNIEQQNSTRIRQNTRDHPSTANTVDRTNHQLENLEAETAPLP
In short: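 Gqi5-transfected hMOR-CHO cells plated at 20,000/well and used 48 h after transfection. Loaded 30 min with Fluo-4 AM/probenecid in HBSS:HEPES, then ligands added for 15 min. IC50 from non-linear regression of peak heights. Three repeats.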

[2] = biological target: T1, C-C chemokine receptor type 5 (Homo sapiens, UniProt P51681); test: Antagonist activity at CCR5 receptor in human MOLT4 cells transfected with Gqi5 assessed as inhibition of RANTES-induced calcium mobilization incubated for 15 mins prior to RANTES addition and measured for 120 secs by Fluo-4AM dye based fluorescence analysis; assay type: functional, cell-based, MOLT-4
In short: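 CCR5-MOLT-4 cells transfected with Gqi5, assayed 48 h later at 25,000 cells/well. Fluo-4 AM/probenecid loading for 45 min, then ligands for 15 min. IC50 from non-linear regression of peak heights. Three repeats.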
Target sequence in this assay (P51681 whole entry): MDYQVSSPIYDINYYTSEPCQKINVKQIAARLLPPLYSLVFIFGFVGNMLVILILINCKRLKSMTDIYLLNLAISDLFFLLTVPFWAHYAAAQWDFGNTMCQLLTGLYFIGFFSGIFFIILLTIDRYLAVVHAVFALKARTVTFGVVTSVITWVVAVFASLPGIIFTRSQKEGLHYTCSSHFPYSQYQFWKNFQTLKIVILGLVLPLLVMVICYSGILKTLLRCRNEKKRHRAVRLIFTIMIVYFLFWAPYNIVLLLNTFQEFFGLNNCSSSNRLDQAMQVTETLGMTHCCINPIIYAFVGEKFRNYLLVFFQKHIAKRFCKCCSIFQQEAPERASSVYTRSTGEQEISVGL

[3] = biological target: T1, C-C chemokine receptor type 5; test: Agonist activity at CCR5 receptor in human MOLT4 cells transfected with Gqi5 assessed as calcium mobilization incubated for 15 mins by Fluo-4AM dye based fluorescence analysis; assay type: functional, cell-based; settings: MOLT-4
In short: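 CCR5-MOLT-4 cells transfected with Gqi5, tested 48 h post-transfection at 25,000 cells/well in 50:1 HBSS:HEPES buffer. Fluo-4 AM with probenecid loaded for 45 min, then varying ligand concentrations added for 15 min. Fluorescence at 494/516 nm read for 120 s, with buffer alone added at 16 s in place of RANTES. Peak height taken as agonism read-out.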
Target sequence in this assay (P51681 whole entry, looked up): as the sequence (P51681 whole entry) above

[4] = system: Human immunodeficiency virus 1; test: Antiviral activity against HIV-1 BAL infected in human astrocytes assessed as reduction in p24 production at 10 to 1000 nM treated for 1 hr prior to viral infection and measured after 5 days by ELISA; assay type: functional, organism-based; settings: Astrocyte, dose 10-1000 nM, time 5.0 day
In short: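 Primary human astrocytes plated at 1 × 10^5 cells/mL and stimulated 48 h with IL-2 (100 ng/mL) and PHA (5 µg/mL). Polybrene for 30 min, then compound at 10, 100, 1000 nM for 1 h before infection with HIV-1 BaL (p24 1000 pg/mL). p24 ELISA on supernatants and lysates at day 5.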

[5] = system: Human immunodeficiency virus 1; test: Antiviral activity against HIV-1 BAL infected in human macrophages assessed as reduction in p24 production at 1 uM treated for 1 hr prior to viral infection and measured after 5 days by ELISA; assay type: functional, organism-based; settings: Macrophage, time 5.0 day
In short: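 Macrophages derived from PBMCs with M-CSF (100 ng/mL) for 6 days, plated at 1 × 10^5 cells/mL and stimulated 48 h with IL-2/PHA. Polybrene for 30 min, compound (10–1000 nM) for 1 h before HIV-1 BaL (p24 1000 pg/mL). p24 in supernatant and lysate measured by ELISA 5 days post-infection. ANOVA with Dunnett's test.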

[6] = system: Human immunodeficiency virus 1; test: Antiviral activity against HIV-1 BAL infected in human PBMC assessed as reduction in p24 production at 1 uM treated for 1 hr prior to viral infection and measured after 5 days by ELISA; assay type: functional, organism-based; settings: time 5.0 day
In short: (§1)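 Ficoll-isolated human PBMCs plated at 1 × 10^5 cells/mL and stimulated 48 h with IL-2 (100 ng/mL) and PHA (5 µg/mL). Then polybrene (2 µg/mL) for 30 min, compound at 10, 100 or 1000 nM for 1 h, and infection with R5-tropic HIV-1 BaL (p24 1000 pg/mL). Supernatant and RIPA lysate p24 measured by ELISA at day 5. Dunnett's test against infection alone.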

[7] = biological target: Mu-type opioid receptor (Mus musculus, UniProt P42866); test: Displacement of [3H]NLX from mouse MOR expressed in CHO cell membrane incubated for 90 mins by liquid scintillation spectrophotometry; assay type: cell membranes
Chain of Mu-type opioid receptor (Mus musculus, UniProt P42866) (P42866 whole entry): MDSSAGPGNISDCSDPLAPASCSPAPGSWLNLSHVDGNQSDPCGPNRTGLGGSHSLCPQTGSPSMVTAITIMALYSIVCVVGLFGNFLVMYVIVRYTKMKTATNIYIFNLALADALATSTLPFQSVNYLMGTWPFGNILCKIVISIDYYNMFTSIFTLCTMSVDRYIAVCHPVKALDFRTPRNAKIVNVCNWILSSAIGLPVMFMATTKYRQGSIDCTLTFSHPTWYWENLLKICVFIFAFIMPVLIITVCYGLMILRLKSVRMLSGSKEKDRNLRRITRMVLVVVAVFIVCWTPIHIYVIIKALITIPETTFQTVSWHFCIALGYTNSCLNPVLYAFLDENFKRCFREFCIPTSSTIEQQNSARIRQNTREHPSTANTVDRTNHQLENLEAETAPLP
In short: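 mMOR-CHO membranes incubated 90 min at 30 °C with 2 nM [3H]naloxone and varying unlabeled ligand. Bound ligand collected by rapid GF-B filtration with 3 ice-cold Tris washes and counted by scintillation (45% efficiency). Competitor IC50 used to derive Ki. At least three independent experiments.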

[8] = biological target: C-C chemokine receptor type 5 (Macaca mulatta, UniProt P61813); test: Displacement of [125I]MIP-1alpha from CCR5 receptor in rhesus monkey membrane incubated for 120 mins by liquid scintillation counting analysis; assay type: cell membranes, Cell membrane
[9] = system: CHO; test: Antagonist activity at CCR5 receptor in CHO cells co-expressing hMOR, CD4 and luciferase reporter assessed as inhibition of CD4-gp120 complex interaction with receptor dimer by measuring inhibition of cell-cell fusion process at 100 nM measured after co-incubation of CHO cells with HEK293 cells …; assay type: cell-based; settings: Cricetulus griseus, filed as antagonist, time 18.0 hrs
[10] = system: Human immunodeficiency virus 1; test: Antiviral activity against HIV-1 SF162 infected in human astrocytes assessed as reduction in viral invasion by measuring decrease in Tat protein expression at 100 nM treated prior to viral infection and measured after 18 hrs by luciferase based assay; assay type: functional, organism-based; settings: Astrocyte
In short: (§2)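 Primary human astrocytes in 24-well plates transfected with pBlue3'LTR-luc. […] Uninfected cells served as negative control. After about 18–20 h, cells were PBS-rinsed and lysed, and Tat-driven luciferase was measured.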

[11] = system: Human immunodeficiency virus 1; test: Antiviral activity against HIV-1 BAL infected in human macrophages assessed as reduction in p24 production at 500 nM treated for 1 hr prior to viral infection and measured after 5 days by ELISA; assay type: functional, organism-based; settings: Macrophage, time 5.0 day
In short: (§3)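 PBMCs were Ficoll-isolated from leukopak blood and grown in RPMI-1640 with 10% FBS; macrophages came from PBMCs given M-CSF 100 ng/mL for 6 days. Cells at 1 × 10^5/mL were stimulated with IL-2 (100 ng/mL) and PHA (5 µg/mL) for 48 h, then polybrene (2 µg/mL) for 30 min. Compound was added 1 h before R5 HIV-1 BaL (p24 1000 pg/mL). Supernatant and RIPA-lysate p24 were measured by ELISA at day 5.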

[12] = system: Human immunodeficiency virus 1; test: Antiviral activity against HIV-1 SF162 infected in human astrocytes assessed as reduction in viral invasion by measuring decrease in Tat protein expression at 100 nM co-treated with morphine prior to viral infection and measured after 18 hrs by luciferase based assay; assay type: functional, organism-based; settings: Astrocyte; in short: as §2
[13] = system: Human immunodeficiency virus 1; test: Antiviral activity against HIV-1 BAL infected in human PBMC assessed as reduction in p24 production at 500 nM treated for 1 hr prior to viral infection and measured after 5 days by ELISA; assay type: functional, organism-based; settings: time 5.0 day; in short: as §3
[14] = system: CHO; test: Antagonist activity at CCR5 receptor in CHO cells co-expressing hMOR, CD4 and luciferase reporter assessed as inhibition of CD4-gp120 complex interaction with receptor dimer by measuring inhibition of cell-cell fusion process at 100 nM measured after co-incubation of CHO cells with HEK293 cells …; assay type: cell-based; settings: Cricetulus griseus, filed as antagonist, time 18.0 hrs; remark: listed apart in the source
[15] = system: Human immunodeficiency virus 1; test: Antiviral activity against HIV-1 BAL infected in human PBMC assessed as reduction in p24 production at 10 to 1000 nM treated for 1 hr prior to viral infection and measured after 5 days by ELISA; assay type: functional, organism-based; settings: dose 10-1000 nM, time 5.0 day; in short: as §1
[16] = system: Human immunodeficiency virus 1; test: Antiviral activity against HIV-1 SF162 infected in human astrocytes assessed as reduction in viral invasion by measuring decrease in Tat protein expression at 100 nM treated prior to viral infection and measured after 18 hrs by luciferase based assay relative to maraviroc in presence of morphine; assay type: functional, Astrocyte
In short: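 Primary human astrocytes carried the transfected pBlue3'LTR-luc reporter. […] Uninfected cells served as negative control. Lysates were taken about 18–20 h later after PBS rinses, and Tat expression was quantified by luciferase luminescence.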

[17] = system: Human immunodeficiency virus 1; test: Antiviral activity against HIV-1 SF162 infected in human astrocytes assessed as reduction in viral invasion by measuring decrease in Tat protein expression at 100 nM treated prior to viral infection and measured after 18 hrs by luciferase based assay relative to maraviroc; assay type: functional, Astrocyte
In short: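 Primary human astrocytes in 24-well plates were transfected with the LTR-luciferase reporter pBlue3'LTR-luc. […] Uninfected cells served as negative control. After about 18–20 h, cells were PBS-rinsed and lysed, and luciferase activity was read as Tat expression.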

[18] = system: CHO; test: Binding affinity to CCR5-hMOR heterodimer in CHO cells co-expressing CD4 and luciferase reporter assessed as inhibition of CD4-gp120 complex interaction with receptor dimer by measuring inhibition of cell-cell fusion process at 3000 nM measured after co-incubation of CHO cells with HEK293 cells …; assay type: cell-based; settings: time 18.0 hrs
[19] = system: CHO; test: as above; assay type: cell-based; settings: time 18.0 hrs; remark: listed apart in the source

Structure (SMILES): Cc1nnc(C(C)C)n1[C@H]1C[C@H]2CC[C@@H](C1)N2CC[C@H](NC(=O)C1CCC(F)(F)CC1)c1ccc(NC(=O)COCC(=O)NCCCCCCCCCNC(=O)COCC(=O)N[C@@H]2CC[C@@]3(O)[C@H]4Cc5ccc(O)c6c5[C@@]3(CCN4CC3CC3)[C@H]2O6)cc1
- pIC50 [1]: 7.66
- pIC50 [2]: 6.27
- Activity [3]: inactive
- Activity [4]: Active
- Activity [5]: Active
- Activity [6]: Active
- pKi [7]: 8.19

Structure (SMILES): CNC(=O)COCC(=O)NCCCCCNC(=O)COCC(=O)N[C@@H]1CC[C@@]2(O)[C@H]3Cc4ccc(O)c5c4[C@@]2(CCN3CC2CC2)[C@H]1O5
- pIC50 [1]: 7.04
- pKi [7]: 9.11

- pIC50 [2]: 6.02
- Activity [3]: inactive
Structure (SMILES): CNC(=O)COCC(=O)NCCCCCNC(=O)COCC(=O)Nc1ccc([C@H](CCN2[C@@H]3CC[C@H]2C[C@@H](n2c(C)nnc2C(C)C)C3)NC(=O)C2CCC(F)(F)CC2)cc1

Structure (SMILES): CNC(=O)COCC(=O)NCCCCCCCNC(=O)COCC(=O)N[C@@H]1CC[C@@]2(O)[C@H]3Cc4ccc(O)c5c4[C@@]2(CCN3CC2CC2)[C@H]1O5
- pKi [7]: 8.04

Structure (SMILES): CNC(=O)COCC(=O)NCCCCCCCCCNC(=O)COCC(=O)N[C@@H]1CC[C@@]2(O)[C@H]3Cc4ccc(O)c5c4[C@@]2(CCN3CC2CC2)[C@H]1O5
- pIC50 [1]: 7.38
- pKi [7]: 8.95

Structure (SMILES): CNC(=O)COCC(=O)NCCCCCCCNC(=O)COCC(=O)Nc1ccc([C@H](CCN2[C@@H]3CC[C@H]2C[C@@H](n2c(C)nnc2C(C)C)C3)NC(=O)C2CCC(F)(F)CC2)cc1
- pIC50 [2]: 6.21
- Activity [3]: inactive
- pKi [8]: 6.82

Structure (SMILES): Cc1nnc(C(C)C)n1[C@H]1C[C@H]2CC[C@@H](C1)N2CC[C@H](NC(=O)C1CCC(F)(F)CC1)c1ccccc1
- Activity [9]: Active
- Activity [10]: Active
- Activity [11]: Active
- Activity [12]: inactive
- Activity [13]: Active
- Activity [14]: Active

- pIC50 [2]: 6.89
- Activity [3]: inactive
Structure (SMILES): CNC(=O)COCC(=O)NCCCCCCCNC(=O)COCC(=O)Nc1cccc([C@H](CCN2[C@@H]3CC[C@H]2C[C@@H](n2c(C)nnc2C(C)C)C3)NC(=O)C2CCC(F)(F)CC2)c1

Structure (SMILES): Cc1nnc(C(C)C)n1[C@H]1C[C@H]2CC[C@@H](C1)N2CC[C@H](NC(=O)C1CCC(F)(F)CC1)c1ccc(NC(=O)COCC(=O)NCCCCCCCNC(=O)COCC(=O)N[C@@H]2CC[C@@]3(O)[C@H]4Cc5ccc(O)c6c5[C@@]3(CCN4CC3CC3)[C@H]2O6)cc1
- pIC50 [1]: 7.40
- pIC50 [2]: 6.90
- Activity [15]: Active
- Activity [3]: inactive
- Activity [4]: Active
- Activity [5]: Active
- Activity [10]: Active
- fold change (FC) [16]: 7
- Activity [12]: Active
- fold change (FC) [17]: 3.3
- pKi [7]: 8.49
- Activity [18]: Active
- Activity [19]: Active
- pKi [8]: 6.62

Structure (SMILES): Cc1nnc(C(C)C)n1[C@H]1C[C@H]2CC[C@@H](C1)N2CC[C@H](NC(=O)C1CCC(F)(F)CC1)c1ccc(NC(=O)COCC(=O)NCCCCCNC(=O)COCC(=O)N[C@@H]2CC[C@@]3(O)[C@H]4Cc5ccc(O)c6c5[C@@]3(CCN4CC3CC3)[C@H]2O6)cc1
- pIC50 [1]: 7.66
- pIC50 [2]: 5.62
- Activity [15]: inactive
- Activity [3]: inactive
- Activity [4]: Active
- Activity [5]: inactive
- pKi [7]: 8.42

- pIC50 [2]: 6.41
- Activity [3]: inactive
Structure (SMILES): CNC(=O)COCC(=O)NCCCCCCCCCNC(=O)COCC(=O)Nc1ccc([C@H](CCN2[C@@H]3CC[C@H]2C[C@@H](n2c(C)nnc2C(C)C)C3)NC(=O)C2CCC(F)(F)CC2)cc1

Structure (SMILES): Cc1nnc(C(C)C)n1[C@H]1C[C@H]2CC[C@@H](C1)N2CC[C@H](NC(=O)C1CCC(F)(F)CC1)c1cccc(NC(=O)COCC(=O)NCCCCCCCNC(=O)COCC(=O)N[C@@H]2CC[C@@]3(O)[C@H]4Cc5ccc(O)c6c5[C@@]3(CCN4CC3CC3)[C@H]2O6)c1
- pIC50 [1]: 7.77
- pIC50 [2]: 5.87
- Activity [3]: inactive
- pKi [7]: 8.00

Source: ChEMBL document CHEMBL4715781, “Exploration of bivalent ligands targeting putative mu opioid receptor and chemokine receptor CCR5 dimerization” (Bioorg Med Chem, 2016)
